Experimental data reported in ChEMBL document CHEMBL1151448, “Comparative antianaerobic activities of doripenem determined by MIC and time-kill analysis” (2008).
Converted amounts (≈) assume the structure as drawn.

Experiments:
Assay type in all cases: functional
[1] = system: Paraclostridium bifermentans; test: Antimicrobial activity against Clostridium bifermentans isolated from intra-abdominal infection and pelvic inflammatory disease patients after 48 hrs by agar dilution method
Procedure, shortened: (§1)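 CLSI agar dilution on brucella blood agar supplemented with laked sheep blood, hemin and vitamin K. Inocula of about 1 × 10^5 CFU/spot were applied by Steers replicator, and plates were incubated 48 h at 35°C in an anaerobic glove box. MIC was the concentration giving marked growth reduction versus the anaerobic control plate. QC strains were included each run, and β-lactamase was detected by Cefinase disk.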

Prevotella denticola = test: Antimicrobial activity against beta lactamase-positive Prevotella denticola isolated from intra-abdominal infection and pelvic inflammatory disease patients after 48 hrs by agar dilution method; procedure, shortened: as §1
Bacteroides fragilis [2] = test: Antimicrobial activity against beta lactamase-positive Bacteroides fragilis isolated from intra-abdominal infection and pelvic inflammatory disease patients after 48 hrs by agar dilution method; procedure, shortened: as §1
[3] = system: Porphyromonas asaccharolytica; test: Antimicrobial activity against Porphyromonas asaccharolyticus isolated from intra-abdominal infection and pelvic inflammatory disease patients after 48 hrs by agar dilution method; procedure, shortened: as §1
Anaerococcus prevotii = test: Antimicrobial activity against Anaerococcus prevotii isolated from intra-abdominal infection and pelvic inflammatory disease patients after 48 hrs by agar dilution method; procedure, shortened: as §1
Fusobacterium nucleatum [4] = test: Antimicrobial activity against beta lactamase-positive Fusobacterium nucleatum isolated from intra-abdominal infection and pelvic inflammatory disease patients after 48 hrs by time kill analysis
Procedure, shortened: (§2)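 The MIC was read by inspecting macrodilution time-kill tubes. Vials held prereduced brucella broth with 5% laked horse blood cells, hemin 5 μg/ml and vitamin K1 1 μg/ml. Final inoculum was 10^6–10^7 CFU/ml, prepared inside the anaerobe chamber. Vials were incubated 48 h at 35°C in a shaking water bath.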

Porphyromonas levii = test: Antimicrobial activity against Porphyromonas levii isolated from intra-abdominal infection and pelvic inflammatory disease patients after 48 hrs by agar dilution method; procedure, shortened: as §1
Parvimonas micra = test: Antimicrobial activity against Micromonas micros isolated from intra-abdominal infection and pelvic inflammatory disease patients after 48 hrs by agar dilution method; procedure, shortened: as §1
Fusobacterium mortiferum = test: Antimicrobial activity against beta lactamase-positive Fusobacterium mortiferum isolated from intra-abdominal infection and pelvic inflammatory disease patients after 48 hrs by agar dilution method; procedure, shortened: as §1
Prevotella buccae = test: Antimicrobial activity against beta lactamase-positive Prevotella buccae isolated from intra-abdominal infection and pelvic inflammatory disease patients after 48 hrs by agar dilution method; conditions: Segatella buccae; procedure, shortened: as §1
[5] = system: Prevotella melaninogenica; test: Antimicrobial activity against beta lactamase-positive Prevotella melaninogenica isolated from intra-abdominal infection and pelvic inflammatory disease patients after 48 hrs by agar dilution method; procedure, shortened: as §1
[6] = system: Paeniclostridium sordellii; test: Antimicrobial activity against Clostridium sordellii isolated from intra-abdominal infection and pelvic inflammatory disease patients after 48 hrs by agar dilution method; conditions: Paraclostridium sordellii; procedure, shortened: as §1
[7] = system: Bacteroides thetaiotaomicron; test: Antimicrobial activity against beta lactamase-positive Bacteroides thetaiotaomicron isolated from intra-abdominal infection and pelvic inflammatory disease patients after 48 hrs by agar dilution method; procedure, shortened: as §1
Anaerococcus tetradius = test: Antimicrobial activity against Anaerococcus tetradius isolated from intra-abdominal infection and pelvic inflammatory disease patients after 48 hrs by agar dilution method; procedure, shortened: as §1
Clostridium perfringens [8] = test: Antimicrobial activity against Clostridium perfringens isolated from intra-abdominal infection and pelvic inflammatory disease patients after 48 hrs by agar dilution method
Procedure, shortened: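 CLSI agar dilution on brucella blood agar supplemented with laked sheep blood, hemin and vitamin K. Inoculum about 1 × 10^5 CFU/spot, applied by Steers replicator. Plates incubated 48 h at 35°C in an anaerobic glove box. MIC is the concentration giving marked growth reduction versus the anaerobic control plate. Standard QC strains included in each run.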

Porphyromonas gingivalis = test: Antimicrobial activity against Porphyromonas gingivalis isolated from intra-abdominal infection and pelvic inflammatory disease patients after 48 hrs by agar dilution method; procedure, shortened: as §1
Prevotella intermedia [9] = test: Antimicrobial activity against beta lactamase-positive Prevotella intermedia isolated from intra-abdominal infection and pelvic inflammatory disease patients after 48 hrs by time kill analysis; procedure, shortened: as §2
Finegoldia magna [10] = test: Antimicrobial activity against beta lactamase-positive Finegoldia magna isolated from intra-abdominal infection and pelvic inflammatory disease patients after 48 hrs by time kill analysis; procedure, shortened: as §2
[11] = system: Peptostreptococcus anaerobius; test: Antimicrobial activity against Peptostreptococcus anaerobius isolated from intra-abdominal infection and pelvic inflammatory disease patients after 48 hrs by agar dilution method; procedure, shortened: as §1
Clostridium perfringens [12] = test: Antimicrobial activity against Clostridium perfringens isolated from intra-abdominal infection and pelvic inflammatory disease patients after 48 hrs by time kill analysis
Procedure, shortened: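 Macrodilution in prereduced brucella broth with 5% laked horse blood cells, 5 μg/ml hemin and 1 μg/ml vitamin K1. Final inoculum 10^6 to 10^7 CFU/ml, prepared inside the anaerobe chamber. Vials incubated 48 h at 35°C in a shaking water bath. MIC read by inspecting the time-kill tubes, alongside an antibiotic-free growth control.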

[Clostridium] innocuum = Antimicrobial activity against Clostridium innocuum isolated from intra-abdominal infection and pelvic inflammatory disease patients after 48 hrs by agar dilution method; procedure, shortened: as §1
Prevotella corporis = test: Antimicrobial activity against beta lactamase-positive Prevotella corporis isolated from intra-abdominal infection and pelvic inflammatory disease patients after 48 hrs by agar dilution method; procedure, shortened: as §1
[13] = system: Fusobacterium necrophorum; test: Antimicrobial activity against Fusobacterium necrophorum isolated from intra-abdominal infection and pelvic inflammatory disease patients after 48 hrs by agar dilution method; procedure, shortened: as §1
[14] = system: Parabacteroides distasonis; test: Antimicrobial activity against beta lactamase-positive Bacteroides distasonis isolated from intra-abdominal infection and pelvic inflammatory disease patients after 48 hrs by agar dilution method; procedure, shortened: as §1
Fusobacterium varium = test: Antimicrobial activity against Fusobacterium varium isolated from intra-abdominal infection and pelvic inflammatory disease patients after 48 hrs by agar dilution method; procedure, shortened: as §1
Fusobacterium nucleatum [15] = test: Antimicrobial activity against beta lactamase-positive Fusobacterium nucleatum isolated from intra-abdominal infection and pelvic inflammatory disease patients after 48 hrs by agar dilution method; procedure, shortened: as §1
Clostridium cadaveris = test: Antimicrobial activity against Clostridium cadaveris isolated from intra-abdominal infection and pelvic inflammatory disease patients after 48 hrs by agar dilution method; procedure, shortened: as §1
[16] = system: Clostridium paraputrificum; test: Antimicrobial activity against Clostridium paraputrificum isolated from intra-abdominal infection and pelvic inflammatory disease patients after 48 hrs by agar dilution method; procedure, shortened: as §1
Phocaeicola vulgatus = test: Antimicrobial activity against beta lactamase-positive Bacteroides vulgatus isolated from intra-abdominal infection and pelvic inflammatory disease patients after 48 hrs by agar dilution method; procedure, shortened: as §1
[17] = system: Peptoniphilus asaccharolyticus; test: Antimicrobial activity against Peptoniphilus asaccharolyticus isolated from intra-abdominal infection and pelvic inflammatory disease patients after 48 hrs by agar dilution method; procedure, shortened: as §1
Prevotella nigrescens = test: Antimicrobial activity against beta lactamase-positive Prevotella nigrescens isolated from intra-abdominal infection and pelvic inflammatory disease patients after 48 hrs by agar dilution method; procedure, shortened: as §1
Bacteroides ovatus = test: Antimicrobial activity against beta lactamase-positive Bacteroides ovatus isolated from intra-abdominal infection and pelvic inflammatory disease patients after 48 hrs by agar dilution method; procedure, shortened: as §1
Thomasclavelia ramosa = test: Antimicrobial activity against Clostridium ramosum isolated from intra-abdominal infection and pelvic inflammatory disease patients after 48 hrs by agar dilution method; procedure, shortened: as §1
Finegoldia magna [18] = test: Antimicrobial activity against Finegoldia magna isolated from intra-abdominal infection and pelvic inflammatory disease patients after 48 hrs by agar dilution method; procedure, shortened: as §1
Clostridioides difficile = test: Antimicrobial activity against Clostridium difficile isolated from intra-abdominal infection and pelvic inflammatory disease patients after 48 hrs by agar dilution method; procedure, shortened: as §1
Prevotella disiens = test: Antimicrobial activity against beta lactamase-positive Prevotella disiens isolated from intra-abdominal infection and pelvic inflammatory disease patients after 48 hrs by agar dilution method; procedure, shortened: as §1
Prevotella intermedia [19] = test: Antimicrobial activity against beta lactamase-positive Prevotella intermedia isolated from intra-abdominal infection and pelvic inflammatory disease patients after 48 hrs by agar dilution method; procedure, shortened: as §1
[20] = system: Enterocloster clostridioformis; test: Antimicrobial activity against Clostridium clostridioforme isolated from intra-abdominal infection and pelvic inflammatory disease patients after 48 hrs by agar dilution method; procedure, shortened: as §1
Bacteroides fragilis [21] = test: Antimicrobial activity against beta lactamase-positive Bacteroides fragilis isolated from intra-abdominal infection and pelvic inflammatory disease patients after 48 hrs by time kill analysis; procedure, shortened: as §2
Prevotella bivia = test: Antimicrobial activity against beta lactamase-positive Prevotella bivia isolated from intra-abdominal infection and pelvic inflammatory disease patients after 48 hrs by agar dilution method; procedure, shortened: as §1

With CO/N=C(\C(=O)N[C@@H]1C(=O)N2C(C(=O)O)=C(CSc3nc(=O)c(O)nn3C)CS[C@H]12)c1csc(N)n1 [CEFTRIAXONE] the MIC [1] was 0.25 µg/mL (≈ 0.451 µM), the MIC50 (Prevotella denticola) was 4 µg/mL (≈ 7.21 µM) and the MIC90 (Prevotella denticola) was 64 µg/mL (≈ 115 µM). The MIC50 (Bacteroides fragilis [2]) was 64 µg/mL (≈ 115 µM), the MIC90 (Bacteroides fragilis [2]) was over 128 µg/mL and the MIC [3] was at most 0.125 µg/mL. It also gave an MIC (Anaerococcus prevotii) of at most 0.125 µg/mL, an MIC (Fusobacterium nucleatum [4]) of 0.125 µg/mL (≈ 0.225 µM) and an MIC (Porphyromonas levii) of at most 0.125 µg/mL. It also gave an MIC (Parvimonas micra) of at most 0.125 µg/mL, an MIC50 (Parvimonas micra) of at most 0.125 µg/mL and an MIC90 (Parvimonas micra) of 1 µg/mL (≈ 1.8 µM). It also gave an MIC50 (Fusobacterium mortiferum) of 0.25 µg/mL (≈ 0.451 µM), an MIC90 (Fusobacterium mortiferum) of at least 128 µg/mL and an MIC50 (Prevotella buccae) of 0.25 µg/mL (≈ 0.451 µM). The MIC90 (Prevotella buccae) was 4 µg/mL (≈ 7.21 µM), the MIC50 [5] was 4 µg/mL (≈ 7.21 µM) and the MIC90 [5] was 16 µg/mL (≈ 28.9 µM). The MIC [6] was 0.25 µg/mL (≈ 0.451 µM), the MIC50 [7] was over 128 µg/mL and the MIC90 [7] was over 128 µg/mL. It also gave an MIC (Anaerococcus tetradius) of 0.25 µg/mL (≈ 0.451 µM), an MIC50 (Anaerococcus tetradius) of 0.25 µg/mL (≈ 0.451 µM) and an MIC50 (Clostridium perfringens [8]) of 2 µg/mL (≈ 3.61 µM). For the same molecule, the MIC90 (Clostridium perfringens [8]) was 4 µg/mL (≈ 7.21 µM), the MIC (Porphyromonas gingivalis) was at most 0.125 µg/mL and the MIC (Prevotella intermedia [9]) was 0.125 µg/mL (≈ 0.225 µM). It also gave an MIC (Finegoldia magna [10]) of 8 µg/mL (≈ 14.4 µM), an MIC [11] of 0.5 µg/mL (≈ 0.902 µM) and an MIC50 [11] of 0.5 µg/mL (≈ 0.902 µM). For the same molecule, the MIC90 [11] was 16 µg/mL (≈ 28.9 µM), the MIC (Clostridium perfringens [12]) was 2 µg/mL (≈ 3.61 µM) and the MIC50 ([Clostridium] innocuum) was 16 µg/mL (≈ 28.9 µM). It also gave an MIC50 (Prevotella corporis) of 4 µg/mL (≈ 7.21 µM), an MIC90 (Prevotella corporis) of 32 µg/mL (≈ 57.7 µM) and an MIC50 [13] of at most 0.125 µg/mL. For the same molecule, the MIC90 [13] was 0.5 µg/mL (≈ 0.902 µM), the MIC50 [14] was 8 µg/mL (≈ 14.4 µM) and the MIC90 [14] was over 128 µg/mL. For the same molecule, the MIC50 (Fusobacterium varium) was 4 µg/mL (≈ 7.21 µM), the MIC90 (Fusobacterium varium) was 8 µg/mL (≈ 14.4 µM) and the MIC50 (Fusobacterium nucleatum [15]) was 0.25 µg/mL (≈ 0.451 µM). The MIC90 (Fusobacterium nucleatum [15]) was 0.5 µg/mL (≈ 0.902 µM), the MIC (Clostridium cadaveris) was 4 µg/mL (≈ 7.21 µM) and the MIC [16] was 4 µg/mL (≈ 7.21 µM). It also gave an MIC50 (Phocaeicola vulgatus) of 16 µg/mL (≈ 28.9 µM), an MIC90 (Phocaeicola vulgatus) of over 128 µg/mL and an MIC [17] of at most 0.125 µg/mL. The MIC50 [17] was at most 0.125 µg/mL, the MIC90 [17] was 1 µg/mL (≈ 1.8 µM) and the MIC50 (Prevotella nigrescens) was 4 µg/mL (≈ 7.21 µM). The MIC90 (Prevotella nigrescens) was 16 µg/mL (≈ 28.9 µM), the MIC50 (Bacteroides ovatus) was 64 µg/mL (≈ 115 µM) and the MIC90 (Bacteroides ovatus) was over 128 µg/mL. For the same molecule, the MIC50 (Thomasclavelia ramosa) was 0.5 µg/mL (≈ 0.902 µM), the MIC50 (Finegoldia magna [18]) was 8 µg/mL (≈ 14.4 µM) and the MIC90 (Finegoldia magna [18]) was 8 µg/mL (≈ 14.4 µM). For the same molecule, the MIC50 (Clostridioides difficile) was 64 µg/mL (≈ 115 µM), the MIC90 (Clostridioides difficile) was 64 µg/mL (≈ 115 µM) and the MIC50 (Prevotella disiens) was 2 µg/mL (≈ 3.61 µM). The MIC90 (Prevotella disiens) was 64 µg/mL (≈ 115 µM), the MIC50 (Prevotella intermedia [19]) was 4 µg/mL (≈ 7.21 µM) and the MIC90 (Prevotella intermedia [19]) was 64 µg/mL (≈ 115 µM). For the same molecule, the MIC [20] was 64 µg/mL (≈ 115 µM), the MIC (Bacteroides fragilis [21]) was 0.25 µg/mL (≈ 0.451 µM) and the MIC50 (Prevotella bivia) was 8 µg/mL (≈ 14.4 µM). It also gave an MIC90 (Prevotella bivia) of 64 µg/mL (≈ 115 µM).
